This note sets out measurements from ChEMBL document CHEMBL1828509, “Synthesis, pharmacological evaluation and docking studies of coumarin derivatives” (2011).

What all share (type): functional
The test system of assay [1] is Rattus norvegicus. In words: Antiinflammatory activity in Wistar albino rat assessed as inhibition of carrageenan-induced paw edema at 20 mg/kg, po administered 30 mins before carrageenan challenge measured after 2 hrs by plethysmograph. In a few lines: (§1)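 Male Wistar albino rats (150–200 g), six per group, dosed orally with 20 mg/kg suspension; control got 0.1 ml of 1% gum acacia suspension orally. After 30 min, 0.1 ml of 1% carrageenan in normal saline injected sub-plantar into the right hind paw. Paw volume measured by plethysmograph at 0, 1, 2, 3 and 4 h; percent edema inhibition versus control at matching time.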
Background: The carrageenan paw model is a standard test of acute inflammation.

Assay [2] deals with Candida albicans. The assay can be described thus: Antifungal activity against Candida albicans MTCC 183 at 50 ug/ml. The note with it: read-out: IZ.
In a further assay the test system is Mus musculus. In words: Analgesic activity in mouse assessed as inhibition of acetic acid-induced writhing administered 30 mins before acetic acid challenge measured after 30 mins relative to control. Further details: concentration or dose not given beside the values. In a few lines: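 Groups of six mice (20–30 g, both sexes, pregnant females excluded) dosed with test compound; 30 min later 0.25 ml/mouse of 0.5% acetic acid given i.p. Writhes counted over the next 30 min. Mean writhes per group ± SE; percent decrease versus untreated control mice.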
Background: In writhing tests, fewer writhes than in controls are read as antinociception.

Assay [3] relates to Aspergillus niger. In words: Antifungal activity against Aspergillus niger MTCC 282 at 25 ug/ml. The note with it: read-out: IZ.
Assay [4] concerns Rattus norvegicus. In words: Antiinflammatory activity in Wistar albino rat assessed as inhibition of carrageenan-induced paw edema at 20 mg/kg, po administered 30 mins before carrageenan challenge measured after 4 hrs by plethysmograph. An outline of the steps: as §1
The test system of assay [5] is Rattus norvegicus. The assay can be described thus: Antiinflammatory activity in Wistar albino rat assessed as inhibition of carrageenan-induced paw edema at 20 mg/kg, po administered 30 mins before carrageenan challenge measured after 1 hr by plethysmograph. In a few lines:
as §1

Assay [6] has as its system Escherichia coli. In words: Antimicrobial activity against Escherichia coli MTCC 4315 at 25 ug/ml. The note with it: read-out: IZ.
Assay [7] concerns Rattus norvegicus. The assay can be described thus: Antiinflammatory activity in Wistar albino rat assessed as inhibition of carrageenan-induced paw edema at 20 mg/kg, po administered 30 mins before carrageenan challenge measured after 3 hrs by plethysmograph. In a few lines: as §1
Assay [8] relates to Aspergillus niger. In words: Antifungal activity against Aspergillus niger MTCC 282 at 10 ug/ml. The note with it: read-out: IZ.
In assay [9] the test system is Bacillus subtilis. The assay can be described thus: Antimicrobial activity against Bacillus subtilis MTCC 1789 at 50 ug/ml. The note with it: read-out: IZ.
For assay [10], the system named is Aspergillus niger. The assay can be described thus: Antifungal activity against Aspergillus niger MTCC 282 at 50 ug/ml. To be noted: read-out: IZ.
In assay [11] the test system is Candida albicans. In words: Antifungal activity against Candida albicans MTCC 183 at 25 ug/ml. The note with it: read-out: IZ.
Assay [12] relates to Escherichia coli. The assay can be described thus: Antimicrobial activity against Escherichia coli MTCC 4315 at 10 ug/ml. To be noted: read-out: IZ.
Assay [13] concerns Bacillus subtilis. The assay can be described thus: Antimicrobial activity against Bacillus subtilis MTCC 1789 at 10 ug/ml. The note with it: read-out: IZ.
Assay [14] has as its system Escherichia coli. In words: Antimicrobial activity against Escherichia coli MTCC 4315 at 50 ug/ml. The note with it: read-out: IZ.
The subject of assay [15] is Candida albicans. The assay can be described thus: Antifungal activity against Candida albicans MTCC 183 at 10 ug/ml. To be noted: read-out: IZ.
The test system of assay [16] is Bacillus subtilis. The assay can be described thus: Antimicrobial activity against Bacillus subtilis MTCC 1789 at 25 ug/ml. To be noted: read-out: IZ.

Each structure is given as a SMILES string.

A word on the inhibition in vivo: it is the share of the control response that was lost under treatment.

Consider `Cc1ccccc1NCC(=O)Oc1ccc2c(C)cc(=O)oc2c1`, for which the inhibition in vivo at 20 mg/kg in the assay with Rattus norvegicus [1] stood at 15.3%; in the assay with Rattus norvegicus [4], 19.4%; with Rattus norvegicus [5] it was 12.5%; with Rattus norvegicus [7] it was 17%. Moreover, the zone of inhibition at 50 µg/mL in the assay on Candida albicans [2] is 12.2 mm; with Bacillus subtilis [9], 11.6 mm; in the assay on Aspergillus niger [10] it was 13.1 mm. Besides, the Activity in the assay on Mus musculus is on record as 23%. Further, the zone of inhibition at 25 µg/mL in the assay on Aspergillus niger [3] amounted to 12.4 mm; with Escherichia coli [6], 10.5 mm. Further, the zone of inhibition at 10 µg/mL in the assay on Aspergillus niger [8] worked out at 10.6 mm.
As for `Cc1cccc(NCC(=O)Oc2ccc3c(C)cc(=O)oc3c2)c1`, the zone of inhibition at 25 µg/mL came out at 13.4 mm with Candida albicans [11], 12.2 mm in the assay on Aspergillus niger [3], 14 mm in the assay on Escherichia coli [6] and 12.4 mm in the assay on Bacillus subtilis [16]. The zone of inhibition at 10 µg/mL was found to be 11 mm in the assay with Escherichia coli [12], 10.5 mm in the assay on Bacillus subtilis [13] and 11.4 mm with Candida albicans [15]. In addition, the inhibition in vivo at 20 mg/kg with Rattus norvegicus [1] was determined as 15.3%; in the assay on Rattus norvegicus [4] it was 23.7%; with Rattus norvegicus [5], 12.5%; in the assay on Rattus norvegicus [7] it was 15.9%. The zone of inhibition at 50 µg/mL was determined as 14.4 mm in the assay on Candida albicans [2], 16.9 mm in the assay on Escherichia coli [14], 13.6 mm in the assay with Bacillus subtilis [9] and 13.4 mm with Aspergillus niger [10]. In the assay on Mus musculus, the Activity was found to be 13%.
On to `Cc1ccc(NCC(=O)Oc2ccc3c(C)cc(=O)oc3c2)cc1`, for which the zone of inhibition at 10 µg/mL in the assay on Escherichia coli [12] is 11.2 mm. Also, the inhibition in vivo at 20 mg/kg with Rattus norvegicus [1] worked out at 20.5%; in the assay with Rattus norvegicus [4] it was 6.7%; with Rattus norvegicus [5] it was 14.2%; with Rattus norvegicus [7], 20.2%. Further, the zone of inhibition at 50 µg/mL amounted to 12.4 mm in the assay on Candida albicans [2], 14 mm with Escherichia coli [14], 12.3 mm in the assay with Bacillus subtilis [9] and 11.4 mm with Aspergillus niger [10]. Besides, the Activity in the assay on Mus musculus is 28%. Also, the zone of inhibition at 25 µg/mL with Aspergillus niger [3] turned out to be 10.5 mm; in the assay on Escherichia coli [6], 13 mm.
For the compound `Cc1cc(=O)oc2cc(OC(=O)CNc3nc4ccccc4s3)ccc12`, the zone of inhibition at 25 µg/mL with Candida albicans [11] was determined as 12.2 mm. Besides, the inhibition in vivo at 20 mg/kg with Rattus norvegicus [1] amounted to 35.9%; with Rattus norvegicus [4], 40.6%; in the assay with Rattus norvegicus [5] it was 30.3%; with Rattus norvegicus [7], 40.4%. Besides, the zone of inhibition at 10 µg/mL in the assay with Bacillus subtilis [13] turned out to be 10.4 mm; in the assay with Candida albicans [15], 13.4 mm. The Activity with Mus musculus is on record as 35%. The zone of inhibition at 50 µg/mL in the assay with Escherichia coli [14] came to 14.5 mm; in the assay with Bacillus subtilis [9], 18.1 mm; with Aspergillus niger [10] it was 12.4 mm.
Turning to `NCC[C@H](O)C(=O)N[C@@H]1C[C@H](N)[C@@H](O[C@H]2O[C@H](CN)[C@@H](O)[C@H](O)[C@H]2O)[C@H](O)[C@H]1O[C@H]1O[C@H](CO)[C@@H](O)[C@H](N)[C@H]1O` [AMIKACIN], the zone of inhibition at 10 µg/mL in the assay on Escherichia coli [12] worked out at 14 mm. For the same compound, the zone of inhibition at 50 µg/mL in the assay with Escherichia coli [14] turned out to be 20 mm. In addition, the zone of inhibition at 25 µg/mL in the assay on Escherichia coli [6] came out at 16.2 mm.
`COC1=CC(=O)C[C@@H](C)[C@]12Oc1c(Cl)c(OC)cc(OC)c1C2=O` [GRISEOFULVIN]: in the assay with Candida albicans [11], the zone of inhibition at 25 µg/mL came out at 14.2 mm. In addition, the zone of inhibition at 50 µg/mL in the assay with Candida albicans [2] came to 18.2 mm. Besides, the zone of inhibition at 10 µg/mL with Candida albicans [15] was determined as 12.6 mm.
`COc1ccc2c(c1)c(CC(=O)O)c(C)n2C(=O)c1ccc(Cl)cc1` [INDOMETHACIN]: the inhibition in vivo at 20 mg/kg stood at 67.9% in the assay with Rattus norvegicus [1], 57.6% in the assay on Rattus norvegicus [4], 53.5% in the assay on Rattus norvegicus [5] and 68.8% with Rattus norvegicus [7]. For the same compound, in the assay on Mus musculus, the Activity was 56%.
On to `CN[C@H](CC(C)C)C(=O)N[C@H]1C(=O)N[C@@H](CC(N)=O)C(=O)N[C@H]2C(=O)N[C@H]3C(=O)N[C@H](C(=O)N[C@H](C(=O)O)c4cc(O)cc(O)c4-c4cc3ccc4O)[C@H](O)c3ccc(c(Cl)c3)Oc3cc2cc(c3O[C@@H]2O[C@H](CO)[C@@H](O)[C@H](O)[C@H]2O[C@H]2C[C@](C)(N)[C@H](O)[C@H](C)O2)Oc2ccc(cc2Cl)[C@H]1O` [VANCOMYCIN], for which the zone of inhibition at 10 µg/mL in the assay on Bacillus subtilis [13] was 14.2 mm. The zone of inhibition at 25 µg/mL with Bacillus subtilis [16] was determined as 18.2 mm. Moreover, in the assay on Bacillus subtilis [9], the zone of inhibition at 50 µg/mL stood at 20.1 mm.
